This passage reports IC50 results from PubChem BioAssay AID504677 (The Scripps Research Institute Molecular Screening Center, 2011).

The source made the active and inactive calls.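 The calls were made as follows: active = compounds with IC50 half-inhibiting concentration of 10 µM or lower; inactive = IC50 above 10 µM.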

The term IC50 denotes the concentration needed to halve the response being measured.

In the assay the test system is E. coli V3065 expressing H. pylori AddAB, T4 phage, OD growth. Put plainly: H. pylori AddAB complex inhibitors in E. coli, late-stage follow-up, absorbance, E. coli V3065, T4 phage, powder samples (AID 504677). The gist of the method: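 Assay system: addAB+ E. coli strain V3065; timing: 60 min compound-cell pre-incubation, then 18 h phage exposure at 37 °C; replicates: each concentration tested in triplicate; signal: absorbance at 600 nm as bacterial growth measure; read-out basis: IC50 from sigmoidal fit of percent inhibition versus concentration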
For `O=C(Nc1ccc(N2CCOCC2)cc1)c1ccc([N+](=O)[O-])o1`, the IC50 was 11.8 µM (inactive). The same measure for `Cc1cccnc1NC(=O)c1ccc([N+](=O)[O-])o1`: 19.6 µM (inactive). The same measure for `CC(=O)Nc1ccc2nc(NC(=O)c3ccc([N+](=O)[O-])o3)sc2c1`: > 119 µM (inactive); for `CCn1cc(C(=O)O)c(=O)c2cnc(N3CCN(C(=S)Nc4ccccc4C(F)(F)F)CC3)nc21`: 35.5 µM (inactive); for `O=C(Nc1cccc(NC(=O)c2ccccc2Cl)c1)c1ccc([N+](=O)[O-])o1`: > 13.2 µM (inactive). Under `C=CCn1c(Sc2ncc([N+](=O)[O-])s2)n[nH]c1=O` stands 14.8 µM (inactive); under `O=C(Nc1ncccn1)c1ccc([N+](=O)[O-])o1`, 7.54 µM. Turning to `O=C(NCc1cccnc1)c1ccc([N+](=O)[O-])o1`, the IC50 is 18.9 µM (inactive).

On to `Cc1ccc2nc(/C(C#N)=C\c3ccc([N+](=O)[O-])o3)[nH]c2c1`, for which the IC50 is 9.42 µM.

On to `O=C(OCC(=O)c1cccs1)c1ccc([N+](=O)[O-])o1`, for which the IC50 is 53.3 µM (inactive). For the compound `N#Cc1c(NC(=O)c2ccc([N+](=O)[O-])o2)sc2c1CCC2`, the IC50 was 17.8 µM (inactive).

`NC(=O)c1ccsc1NC(=O)COC(=O)c1ccc([N+](=O)[O-])o1`: the IC50 is 5.83 µM.
